Source: ChEMBL document CHEMBL1141052, “Boro-norleucine as a P1 residue for the design of selective and potent DPP7 inhibitors” (Bioorg Med Chem Lett, 2005)

Columns and labels:
[1] = target: Dipeptidyl peptidase 2 (Homo sapiens, UniProt Q9UHL4); test: Inhibitory concentration against human dipeptidylpeptidase 7
[2] = target: T1, Dipeptidyl peptidase 4 (Homo sapiens, UniProt P27487); test: Inhibitory concentration against human dipeptidylpeptidase 4
Target sequence in this assay (P27487 whole entry): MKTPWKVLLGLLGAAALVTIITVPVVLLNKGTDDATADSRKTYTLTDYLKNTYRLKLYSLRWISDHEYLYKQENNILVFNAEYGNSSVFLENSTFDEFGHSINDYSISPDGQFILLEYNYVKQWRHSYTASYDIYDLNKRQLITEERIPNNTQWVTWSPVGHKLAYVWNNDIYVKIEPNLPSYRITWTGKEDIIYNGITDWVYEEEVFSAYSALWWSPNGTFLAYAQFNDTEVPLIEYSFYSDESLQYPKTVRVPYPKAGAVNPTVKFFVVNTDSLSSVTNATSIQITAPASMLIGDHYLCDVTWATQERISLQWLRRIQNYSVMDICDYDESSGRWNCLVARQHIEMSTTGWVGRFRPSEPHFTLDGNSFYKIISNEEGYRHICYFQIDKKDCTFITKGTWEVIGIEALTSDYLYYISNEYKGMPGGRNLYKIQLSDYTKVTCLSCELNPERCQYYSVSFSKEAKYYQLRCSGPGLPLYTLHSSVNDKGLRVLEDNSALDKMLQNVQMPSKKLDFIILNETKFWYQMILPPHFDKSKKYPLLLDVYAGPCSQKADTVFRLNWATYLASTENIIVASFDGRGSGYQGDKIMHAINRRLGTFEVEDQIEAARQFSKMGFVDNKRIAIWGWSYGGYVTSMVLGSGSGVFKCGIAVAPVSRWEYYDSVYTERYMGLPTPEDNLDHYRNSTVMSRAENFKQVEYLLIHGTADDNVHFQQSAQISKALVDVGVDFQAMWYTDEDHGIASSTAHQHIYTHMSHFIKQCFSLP

[3] = target: T2, Prolyl endopeptidase FAP (Homo sapiens, UniProt Q12884); test: Inhibitory concentration against human fibroblast activation protein alpha; ni = no inhibition at 33 uM concentration
T2 sequence (Q12884 whole entry): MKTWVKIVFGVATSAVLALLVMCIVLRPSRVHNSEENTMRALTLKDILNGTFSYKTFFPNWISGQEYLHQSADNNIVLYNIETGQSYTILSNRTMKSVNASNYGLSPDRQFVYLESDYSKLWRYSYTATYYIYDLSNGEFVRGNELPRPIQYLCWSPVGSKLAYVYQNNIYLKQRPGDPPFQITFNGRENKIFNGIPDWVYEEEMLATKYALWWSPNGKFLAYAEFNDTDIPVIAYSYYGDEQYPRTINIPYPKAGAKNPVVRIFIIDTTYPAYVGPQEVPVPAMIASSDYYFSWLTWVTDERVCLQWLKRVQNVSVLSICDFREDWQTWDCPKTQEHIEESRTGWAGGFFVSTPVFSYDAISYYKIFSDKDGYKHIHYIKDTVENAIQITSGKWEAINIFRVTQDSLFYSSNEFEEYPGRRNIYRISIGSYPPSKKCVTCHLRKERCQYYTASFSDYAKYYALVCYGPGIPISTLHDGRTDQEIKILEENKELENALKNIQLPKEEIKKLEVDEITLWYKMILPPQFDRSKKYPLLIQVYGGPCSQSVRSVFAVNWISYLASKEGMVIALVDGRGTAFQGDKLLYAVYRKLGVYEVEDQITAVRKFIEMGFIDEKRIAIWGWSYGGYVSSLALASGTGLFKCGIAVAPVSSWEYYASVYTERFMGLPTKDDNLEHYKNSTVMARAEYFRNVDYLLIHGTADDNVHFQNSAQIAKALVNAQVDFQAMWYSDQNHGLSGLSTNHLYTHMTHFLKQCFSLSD

[4] = target: T1, Dipeptidyl peptidase 4
Target sequence in this assay (P27487 whole entry): as the sequence (P27487 whole entry) above

[5] = target: T3, Dipeptidyl peptidase 9 (Homo sapiens, UniProt Q86TI2); test: Percentage inhibition against human dipeptidylpeptidase 9 using FP-TAMRA incubated for 30 min at 20 uM concentration
Outline: (§1)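 DPP8 and DPP9 from MDA-MB-435 cell lysate. Compounds dissolved in 50% DMSO/50 mM glycine buffer pH 2.5 (final DMSO 1% v/v), serially diluted into lysate, FP-TAMRA activity-based probe labeling, 30 min, quenched with loading buffer. Labeled enzyme resolved by SDS–PAGE, TAMRA fluorescence read by flatbed gel scanner. Duplicates; activity as % of enzyme-alone control, IC50 from Hill fit.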
Target sequence in this assay (Q86TI2 2-863 limits assumed): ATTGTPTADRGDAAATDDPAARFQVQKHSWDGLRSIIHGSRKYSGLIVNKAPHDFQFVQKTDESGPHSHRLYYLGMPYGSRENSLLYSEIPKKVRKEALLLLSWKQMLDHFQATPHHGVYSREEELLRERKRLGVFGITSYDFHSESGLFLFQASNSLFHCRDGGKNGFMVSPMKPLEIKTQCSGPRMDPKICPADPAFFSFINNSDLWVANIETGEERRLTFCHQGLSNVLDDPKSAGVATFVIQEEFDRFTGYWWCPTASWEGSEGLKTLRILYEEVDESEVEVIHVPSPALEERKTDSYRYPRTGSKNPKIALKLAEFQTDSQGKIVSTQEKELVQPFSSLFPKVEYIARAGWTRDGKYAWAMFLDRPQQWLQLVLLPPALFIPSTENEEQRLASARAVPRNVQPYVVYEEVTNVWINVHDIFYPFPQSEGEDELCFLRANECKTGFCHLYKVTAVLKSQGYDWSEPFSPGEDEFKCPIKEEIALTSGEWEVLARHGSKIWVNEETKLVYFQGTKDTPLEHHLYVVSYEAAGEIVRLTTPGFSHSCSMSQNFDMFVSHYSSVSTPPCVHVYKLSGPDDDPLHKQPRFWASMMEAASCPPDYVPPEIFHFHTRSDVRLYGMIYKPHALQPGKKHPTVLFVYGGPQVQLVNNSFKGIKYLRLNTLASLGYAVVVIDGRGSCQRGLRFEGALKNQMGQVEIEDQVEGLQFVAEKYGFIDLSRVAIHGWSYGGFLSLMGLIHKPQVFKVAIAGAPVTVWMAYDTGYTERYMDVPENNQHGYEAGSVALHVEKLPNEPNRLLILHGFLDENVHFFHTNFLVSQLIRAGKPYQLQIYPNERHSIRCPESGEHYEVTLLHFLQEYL

[6] = target: Dipeptidyl peptidase 8 (Homo sapiens, UniProt Q6V1X1); test: Inhibitory concentration against human dipeptidylpeptidase 8 using FP-TAMRA incubated for 30 min; ni = no inhibition at 20 uM concentration; outline: as §1
[7] = target: T3, Dipeptidyl peptidase 9; test: Inhibitory concentration against human dipeptidylpeptidase 9 using FP-TAMRA incubated for 30 min; ni = no inhibition at 20 uM concentration; outline: as §1
Target sequence in this assay (Q86TI2 whole entry): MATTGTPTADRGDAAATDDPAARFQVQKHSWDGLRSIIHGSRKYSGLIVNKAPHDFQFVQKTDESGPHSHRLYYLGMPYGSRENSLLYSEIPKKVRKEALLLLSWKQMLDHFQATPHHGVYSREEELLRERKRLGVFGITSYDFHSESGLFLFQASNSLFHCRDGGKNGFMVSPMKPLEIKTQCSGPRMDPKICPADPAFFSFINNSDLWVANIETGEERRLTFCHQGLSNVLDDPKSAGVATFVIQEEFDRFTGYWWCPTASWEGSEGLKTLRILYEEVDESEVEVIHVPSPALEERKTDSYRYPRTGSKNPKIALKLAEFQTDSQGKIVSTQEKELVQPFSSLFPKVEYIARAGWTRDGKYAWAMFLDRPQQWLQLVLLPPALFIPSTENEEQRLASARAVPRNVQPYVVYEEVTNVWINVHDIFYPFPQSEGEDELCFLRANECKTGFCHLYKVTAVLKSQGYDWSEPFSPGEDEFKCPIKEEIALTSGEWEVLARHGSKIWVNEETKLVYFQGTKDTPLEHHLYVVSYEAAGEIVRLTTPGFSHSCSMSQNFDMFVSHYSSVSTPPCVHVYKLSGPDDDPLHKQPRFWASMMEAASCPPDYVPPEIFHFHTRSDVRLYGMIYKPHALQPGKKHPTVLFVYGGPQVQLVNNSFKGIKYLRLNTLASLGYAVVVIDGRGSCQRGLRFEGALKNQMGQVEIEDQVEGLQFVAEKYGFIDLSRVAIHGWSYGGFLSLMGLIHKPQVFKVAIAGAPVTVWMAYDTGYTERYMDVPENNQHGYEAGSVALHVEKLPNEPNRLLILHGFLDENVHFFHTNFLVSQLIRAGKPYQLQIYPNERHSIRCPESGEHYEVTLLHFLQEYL

[8] = target: T1, Dipeptidyl peptidase 4; test: Percent inhibition against human dipeptidylpeptidase 4 at 33 uM concentration
Target sequence in this assay (P27487 whole entry, looked up): as the sequence (P27487 whole entry) above

Dipeptidyl peptidase 8, sequence (Q6V1X1 whole entry): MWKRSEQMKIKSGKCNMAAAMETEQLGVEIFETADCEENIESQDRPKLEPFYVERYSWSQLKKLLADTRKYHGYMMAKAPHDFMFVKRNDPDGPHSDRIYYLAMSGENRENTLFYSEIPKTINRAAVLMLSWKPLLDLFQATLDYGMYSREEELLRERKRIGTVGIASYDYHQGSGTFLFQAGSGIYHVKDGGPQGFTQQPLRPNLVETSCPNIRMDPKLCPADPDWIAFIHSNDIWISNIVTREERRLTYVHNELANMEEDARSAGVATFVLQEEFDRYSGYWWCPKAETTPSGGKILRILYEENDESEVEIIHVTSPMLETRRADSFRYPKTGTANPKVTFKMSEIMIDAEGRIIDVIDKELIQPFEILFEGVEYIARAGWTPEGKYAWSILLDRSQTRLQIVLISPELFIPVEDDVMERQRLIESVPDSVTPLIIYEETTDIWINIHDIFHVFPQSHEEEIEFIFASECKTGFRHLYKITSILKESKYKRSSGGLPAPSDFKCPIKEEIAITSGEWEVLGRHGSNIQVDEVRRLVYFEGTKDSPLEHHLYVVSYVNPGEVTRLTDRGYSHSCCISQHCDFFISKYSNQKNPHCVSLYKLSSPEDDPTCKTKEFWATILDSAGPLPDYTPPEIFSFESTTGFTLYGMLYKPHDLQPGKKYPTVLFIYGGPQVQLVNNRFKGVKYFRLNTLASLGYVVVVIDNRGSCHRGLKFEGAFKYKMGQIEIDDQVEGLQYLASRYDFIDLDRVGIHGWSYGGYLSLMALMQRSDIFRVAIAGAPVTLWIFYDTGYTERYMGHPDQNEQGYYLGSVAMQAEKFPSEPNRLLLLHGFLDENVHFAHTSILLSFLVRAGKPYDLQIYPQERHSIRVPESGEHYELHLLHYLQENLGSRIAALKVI

Row | IC50 [1] | IC50 [2] | IC50 [3] | SMILES | IC50 [4] | inhibition [5] | IC50 [6] | IC50 [7] | inhibition [8]
1 | 0.002 µM | 0.0045 µM |  | CCCC[C@H](N)C(=O)N1CCC[C@@H]1B(O)O |  |  |  |  | 
2 | 0.04 µM | 17 µM | No inhibition | CCCC[C@@H](NC(=O)[C@@H](N)C(C)C)B(O)O |  |  |  |  | 
3 | 0.018 µM | 0.37 µM | No inhibition | CCCC[C@@H](NC(=O)[C@@H](N)CCCC)B(O)O |  |  |  |  | 
4 | 0.0047 µM | 1.2 µM | No inhibition | CCCC[C@@H](NC(=O)[C@@H](N)CCCN)B(O)O |  |  |  |  | 
5 | 0.00072 µM | 0.015 µM |  | NCC[C@H](N)C(=O)N1CCC[C@@H]1B(O)O |  |  |  |  | 
6 | 0.0082 µM | 2 µM | No inhibition | CCCC[C@@H](NC(=O)[C@@H](N)CN)B(O)O |  |  | No inhibition |  | 
7 | 0.16 µM |  |  | CC(C)[C@H](N)C(=O)N[C@@H](C)B(O)O |  |  |  |  | 
8 | 5.5 µM |  | No inhibition | CCCCCNC(=O)[C@@H](N)CCCC |  |  | No inhibition | No inhibition | 35%
9 | 0.071 µM | 0.81 µM | No inhibition | CCCC[C@@H](NC(=O)[C@@H](N)CCC)B(O)O |  |  |  |  | 
10 | 0.049 µM | 32 µM | No inhibition | CCCC[C@@H](NC(=O)[C@@H](N)CC)B(O)O |  |  |  |  | 

Row | SMILES | IC50 [1] | IC50 [2] | IC50 [3] | IC50 [4] | inhibition [5] | IC50 [6] | IC50 [7] | inhibition [8]
11 | CCCC[C@@H](NC(=O)[C@@H](N)CCCCN)B(O)O | 0.0037 µM |  | No inhibition | Not Active |  |  |  | 
12 | CCCC[C@@H](NC(=O)[C@@H]1CCCN1)B(O)O | 0.89 µM |  | No inhibition | Not Active | 35% | No inhibition |  | 
13 | CCCCCNC(=O)[C@@H](N)CCN | 2.6 µM |  | No inhibition | Not Active |  | No inhibition | No inhibition | 
14 | CCCC[C@@H](NC(=O)[C@@H](N)CCN)B(O)O | 0.00048 µM |  | No inhibition |  |  |  |  | 40%
15 | CCCC[C@@H](NC(=O)[C@H](C)N)B(O)O | 0.22 µM |  | No inhibition | Not Active | 40% |  |  | 
